Results reported in ChEMBL document CHEMBL4680075, “Small-Molecule CD4-Mimics: Structure-Based Optimization of HIV-1 Entry Inhibition” (ACS Med Chem Lett, 2016).

How the values were obtained:
[1] = test system: Human immunodeficiency virus 1; assay: Binding affinity to HIV1 YU-2 gp120 assessed as change in gibbs free energy by isothermal titration calorimetric analysis
[2] = test system: Human immunodeficiency virus 1; assay: Binding affinity to HIV1 YU-2 gp120 assessed as change in entropy by isothermal titration calorimetric analysis
[3] = test system: Human immunodeficiency virus 1; assay: Antiviral activity against HIV1 YU-2 infected in dog Cf2Th/CD4-CCR5 cells assessed as inhibition of viral entry incubated for 30 mins prior to infection and measured after 48 hrs post infection by luciferase reporter gene assay; assay type: functional, organism-based; conditions: Human immunodeficiency virus 1, YU-2, Cf2Th-CCR5
Procedure, shortened: (§1)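 Cf2Th-CD4/CCR5 target cells infected with recombinant luciferase-expressing HIV-1 pseudoviruses bearing the indicated strain's envelope glycoproteins, with compound at increasing concentrations; infection read as target-cell luciferase activity, expressed as percent of infection without compound; IC50 derived from this.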

[4] = test system: Human immunodeficiency virus 1; assay: Antiviral activity against HIV1 Clade B infected in human TZM-bl cells assessed as inhibition of viral entry incubated for 30 mins prior to infection and measured after 48 hrs post infection by luciferase reporter gene assay; assay type: functional, organism-based; conditions: Human immunodeficiency virus 1, Clade B
[5] = test system: Human immunodeficiency virus 1; assay: Antiviral activity against HIV1 pseudotyped with A-MLV envelop glycoprotein infected in dog Cf2Th/CD4-CCR5 cells assessed as inhibition of viral entry incubated for 30 mins prior to infection and measured after 48 hrs post infection by luciferase reporter gene assay; assay type: functional, organism-based; conditions: Human immunodeficiency virus 1, Cf2Th-CCR5
Procedure, shortened: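 Control counterscreen: Cf2Th-CD4/CCR5 cells infected with luciferase-expressing HIV-1 pseudotyped with amphotropic murine leukemia virus envelope glycoproteins, compound at increasing concentrations; luciferase activity in target cells as percent of no-compound infection; IC50 from this.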

[6] = test system: Human immunodeficiency virus 1; assay: Antiviral activity against HIV1 AD8 infected in dog Cf2Th/CD4-CCR5 cells assessed as inhibition of viral entry incubated for 30 mins prior to infection and measured after 48 hrs post infection by luciferase reporter gene assay; assay type: functional, organism-based; conditions: Human immunodeficiency virus 1, AD8, Cf2Th-CCR5; procedure, shortened: as §1
[7] = test system: Human immunodeficiency virus 1; assay: Binding affinity to HIV1 YU-2 gp120 assessed as change in enthalpy by isothermal titration calorimetric analysis
[8] = test system: Human immunodeficiency virus 1; assay: Antiviral activity against HIV1 Clade C infected in human TZM-bl cells assessed as inhibition of viral entry incubated for 30 mins prior to infection and measured after 48 hrs post infection by luciferase reporter gene assay; assay type: functional, organism-based; conditions: Human immunodeficiency virus 1, Clade C
[9] = test system: Human immunodeficiency virus 1; assay: Antiviral activity against HIV1 JRFL infected in dog Cf2Th/CD4-CCR5 cells assessed as inhibition of viral entry incubated for 30 mins prior to infection and measured after 48 hrs post infection by luciferase reporter gene assay; assay type: functional, organism-based; conditions: Human immunodeficiency virus 1, JRFL; procedure, shortened: as §1
[10] = Binding affinity to HIV1 YU-2 gp120 by isothermal titration calorimetric analysis; parameters: species or system Human immunodeficiency virus 1

| Structure (SMILES) | deltaG [1] | -TdeltaS [2] | IC50 [3] | IC50 [4] | IC50 [5] | IC50 [6] | deltaH [7] | IC50 [8] | IC50 [9] | Kd [10] |
| --- | --- | --- | --- | --- | --- | --- | --- | --- | --- | --- |
| CNCc1ccc2c(c1)C[C@H](CNC(=N)N)[C@H]2NC(=O)C(=O)Nc1ccc(Cl)c(F)c1 | -41.8 kJ/mol | 44.8 kJ/mol | 1.3 µM | 3.5 µM | > 100 µM | 3.1 µM | -86.6 kJ/mol | 17 µM | 14.5 µM | 0.047 µM |
| CNCc1ccc2c(c1)[C@H](NC(=O)C(=O)Nc1ccc(Cl)c(F)c1)[C@@H](CNC(=N)N)C2 | -43.5 kJ/mol | 74.5 kJ/mol | 2.1 µM | – | > 100 µM | 6.7 µM | -118 kJ/mol | – | 37.3 µM | 0.024 µM |
| CNCc1ccc2c(c1)C[C@@H](CNC(=N)N)[C@@H]2NC(=O)C(=O)Nc1ccc(Cl)c(F)c1 | -33.9 kJ/mol | 21.3 kJ/mol | 21 µM | – | > 100 µM | – | -55.2 kJ/mol | – | > 100 µM | 1.2 µM |
| N=C(N)NC[C@H]1Cc2ccccc2[C@@H]1NC(=O)C(=O)Nc1ccc(Cl)c(F)c1 | -39.7 kJ/mol | 35.1 kJ/mol | 3.8 µM | – | 94.3 µM | 8.5 µM | -74.9 kJ/mol | – | 66.8 µM | 0.11 µM |
| CN(Cc1ccc2c(c1)[C@H](NC(=O)C(=O)Nc1ccc(Cl)c(F)c1)[C@@H](CNC(=N)N)C2)C(=N)N | -40.2 kJ/mol | 19.2 kJ/mol | 1.6 µM | – | 83.7 µM | 1.2 µM | -59.4 kJ/mol | – | 19.7 µM | 0.095 µM |
| CN(Cc1ccc2c(c1)C[C@H](CNC(=N)N)[C@H]2NC(=O)C(=O)Nc1ccc(Cl)c(F)c1)C(=N)N | -40.2 kJ/mol | 24.3 kJ/mol | 0.8 µM | – | > 100 µM | 1.6 µM | -64.4 kJ/mol | – | 6.1 µM | 0.095 µM |
| CNCc1ccc2c(c1)[C@@H](NC(=O)C(=O)Nc1ccc(Cl)c(F)c1)[C@H](CNC(=N)N)C2 | -31.4 kJ/mol | 15.9 kJ/mol | 87.8 µM | – | > 100 µM | > 100 µM | -47.3 kJ/mol | – | > 100 µM | 3.4 µM |
